In ChEMBL document CHEMBL4229369, “Design, synthesis and antitubercular evaluation of benzothiazinones containing a piperidine moiety” (Eur J Med Chem, 2018):
Converted amounts (≈) assume the structure as drawn.

Tests used:
Assay type in all cases: functional
[1] = tested on: Mycobacterium tuberculosis; experiment: Antitubercular activity against multi-drug resistant Mycobacterium tuberculosis
Outline: (§1)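 Inoculum grown to late log phase in Middlebrook 7H9 with 0.2% glycerol, 0.05% Tween 80 and 10% ADC, then washed in PBS, filtered through 8 µm to remove clumps and frozen at -80 °C. Twofold compound dilutions in 7H9-ADC-TG with 2 × 10⁵ CFU per well, 37 °C. Alamar blue and Tween 80 added on day 7, read after 16-24 h (ex 530/em 590 nm). MIC is the lowest concentration giving ≥90% fluorescence reduction versus bacterium-only controls.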

[2] = tested on: Mycobacterium tuberculosis; experiment: Antitubercular activity against multi-drug resistant Mycobacterium tuberculosis isolate 16995 after 7 days by Alamar blue assay; conditions: isolate 16995, 168 h; outline: as §1
[3] = tested on: Mycobacterium tuberculosis; experiment: Antitubercular activity against multi-drug resistant Mycobacterium tuberculosis isolate 16883 after 7 days by Alamar blue assay; conditions: isolate 16883, 168 h; outline: as §1

`CN(CC1CCCCC1)C1CCN(c2nc(=O)c3cc(C(F)(F)F)cc([N+](=O)[O-])c3s2)CC1` was tested, and the MIC [1] was 0.016 µg/mL (≈ 0.033 µM).

In the case of `CO[C@H]1/C=C/O[C@@]2(C)Oc3c(C)c(O)c4c(O)c(c(/C=N/N5CCN(C)CC5)c(O)c4c3C2=O)NC(=O)/C(C)=C\C=C\[C@H](C)[C@H](O)[C@@H](C)[C@@H](O)[C@@H](C)[C@H](OC(C)=O)[C@@H]1C` [RIFAMPIN], the MIC90 [2] is reported as > 40 µg/mL and the MIC90 [3] is reported as > 40 µg/mL.

With `O=c1nc(N2CCN(CC3CCCCC3)CC2)sc2c([N+](=O)[O-])cc(C(F)(F)F)cc12` [MACOZINONE] the MIC90 [2] was < 0.016 µg/mL and the MIC90 [3] was < 0.016 µg/mL.

In the case of `NNC(=O)c1ccncc1` [ISONIAZID], the MIC90 [2] is reported as > 40 µg/mL and the MIC90 [3] is reported as > 40 µg/mL.

For `O=c1nc(N2CCC(CN3CCC(C(F)(F)F)CC3)CC2)sc2c([N+](=O)[O-])cc(C(F)(F)F)cc12`, the MIC90 [2] was < 0.016 µg/mL and the MIC90 [3] was < 0.016 µg/mL.
